Assay results reported in ChEMBL document CHEMBL4706730, “A Set of Highly Sensitive Sirtuin Fluorescence Probes for Screening Small-Molecular Sirtuin Defatty-Acylase Inhibitors” (ACS Med Chem Lett, 2021).
Calls of active or inactive are those of the source. The rule behind the calls is not given here.

Key:
[1] = target: T1, NAD-dependent protein deacetylase sirtuin-2 (Homo sapiens, UniProt Q8IXJ6); assay: (§1) Inhibition of 5-(3-((1r,4r)-4-((5S,8S,11S,14S,17S,20S,29S)-11-((1H-imidazol-4-yl)methyl)-1,33-diamino-5-carbamoyl-17-(4-(4-(4-((4-(dimethylamino)phenyl)diazenyl)phenyl)butanamido)butyl)-8,14-bis(3-guanidinopropyl)-20-methyl-7,10,13,16,19,22,25,28-octaoxo-6,9,12,15,18,21,24,27-octaazatritriacontan-29-ylcarbamoyl)cyclohexyl)thioureido)-2-(6-hydroxy-3-oxo-3H-xanthen-9-yl)benzoic acid binding to SIRT2 (unknown origin) measured after 2 hrs in presence of NAD+ by fluorometric method
T1 sequence (Q8IXJ6 whole entry): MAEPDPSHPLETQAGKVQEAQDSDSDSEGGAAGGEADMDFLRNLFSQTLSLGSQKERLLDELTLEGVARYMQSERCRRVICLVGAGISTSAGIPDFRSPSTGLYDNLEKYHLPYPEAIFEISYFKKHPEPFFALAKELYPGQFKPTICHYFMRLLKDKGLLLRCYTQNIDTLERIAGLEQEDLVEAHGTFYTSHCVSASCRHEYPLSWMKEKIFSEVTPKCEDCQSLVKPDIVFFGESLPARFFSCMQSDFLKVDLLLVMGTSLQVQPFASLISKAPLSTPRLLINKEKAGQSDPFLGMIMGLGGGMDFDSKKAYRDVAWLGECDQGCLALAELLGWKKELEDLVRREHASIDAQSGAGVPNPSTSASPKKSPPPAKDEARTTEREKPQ
Procedure, shortened: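 The second screen used the same SIRT2 one-step FRET probe conditions, validated at 2.92 nM SIRT2. Compounds were tested over a range of concentrations to check dose-dependency, and the IC50 was derived from the dose–response curve.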

[2] = target: T2, NAD-dependent protein deacetylase sirtuin-2 (Homo sapiens) (UniProt Q8IXJ6); assay: as §1, with “origin) at 10 uM” for “origin)”, “method relative to control” for “method”
T2 sequence (whole entry): T1 sequence (Q8IXJ6 whole entry)
Procedure, shortened: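 In the primary library screen, 384-well plates held SIRT2 with the Dabcyl-BH/H4K16 one-step FRET probe. Each compound was tested at 10 μM with 0.5% DMSO, and inhibition was taken from the fluorescence signal.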

[3] = target: T2, NAD-dependent protein deacetylase sirtuin-2 (Homo sapiens); assay: (§2) Inhibition of p53(Myr)-AMC binding to SIRT2 (unknown origin) incubated for 3 hrs in presence of NAD+ followed by trypsin addition and measured at 5 mins interval for 20 mins by fluorometric method; settings: time 200.0 min
[4] = target: T1, NAD-dependent protein deacetylase sirtuin-2; assay: as §2
[5] = target: T3, NAD-dependent protein deacetylase sirtuin-1 (Homo sapiens) (UniProt Q96EB6); assay: as §1, with “SIRT1” for “SIRT2”, “origin) at 50 uM” for “origin)”
T3 sequence (whole entry): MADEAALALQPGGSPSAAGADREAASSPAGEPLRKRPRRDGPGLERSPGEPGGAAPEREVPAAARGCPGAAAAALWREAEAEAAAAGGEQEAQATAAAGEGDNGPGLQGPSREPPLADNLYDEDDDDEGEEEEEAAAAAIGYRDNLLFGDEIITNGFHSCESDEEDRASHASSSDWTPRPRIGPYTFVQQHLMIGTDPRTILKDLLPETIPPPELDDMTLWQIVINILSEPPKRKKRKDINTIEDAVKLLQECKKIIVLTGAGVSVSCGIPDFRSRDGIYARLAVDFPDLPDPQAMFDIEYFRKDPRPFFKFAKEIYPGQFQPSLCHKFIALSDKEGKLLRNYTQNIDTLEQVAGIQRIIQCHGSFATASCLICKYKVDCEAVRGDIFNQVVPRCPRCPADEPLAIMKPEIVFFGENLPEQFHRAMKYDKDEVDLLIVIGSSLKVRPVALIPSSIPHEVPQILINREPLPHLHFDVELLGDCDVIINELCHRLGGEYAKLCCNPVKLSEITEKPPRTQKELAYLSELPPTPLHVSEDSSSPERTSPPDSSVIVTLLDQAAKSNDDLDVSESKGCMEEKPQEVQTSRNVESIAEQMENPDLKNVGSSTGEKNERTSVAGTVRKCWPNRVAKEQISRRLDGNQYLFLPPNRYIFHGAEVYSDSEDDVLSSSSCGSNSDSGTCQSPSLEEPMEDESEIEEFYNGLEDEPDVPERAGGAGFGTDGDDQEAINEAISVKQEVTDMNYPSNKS

[6] = target: T4, NAD-dependent protein deacetylase sirtuin-3, mitochondrial (Homo sapiens) (UniProt Q9NTG7); assay: as §1, with “SIRT3” for “SIRT2”, “origin) at 50 uM” for “origin)”
T4 sequence (whole entry): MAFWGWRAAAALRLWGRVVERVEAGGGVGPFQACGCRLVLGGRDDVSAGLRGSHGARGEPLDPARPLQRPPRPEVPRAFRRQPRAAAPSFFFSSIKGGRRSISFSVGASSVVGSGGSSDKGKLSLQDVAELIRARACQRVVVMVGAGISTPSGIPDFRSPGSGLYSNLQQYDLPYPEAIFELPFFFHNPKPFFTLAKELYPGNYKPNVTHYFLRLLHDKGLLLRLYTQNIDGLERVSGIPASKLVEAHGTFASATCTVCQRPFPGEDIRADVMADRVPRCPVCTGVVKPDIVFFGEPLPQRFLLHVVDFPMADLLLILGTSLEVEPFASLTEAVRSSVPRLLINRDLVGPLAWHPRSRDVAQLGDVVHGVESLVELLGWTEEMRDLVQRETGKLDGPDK

[7] = target: NAD-dependent protein deacylase sirtuin-6 (Homo sapiens) (UniProt Q8N6T7); assay: Inhibition of 5-[[(1r,4r)-4-[[(1S)-4-amino-1-[[(1S,2R)-1-[[(1S)-2-[[(1S)-1-[[(1S)-1-[[(1S)-2-[[(1S,2R)-1-[[2-(carboxymethylamino)-2-oxoethyl]carbamoyl]-2-hydroxypropyl]amino]-1-(hydroxymethyl)-2-oxoethyl]carbamoyl]-5-[3-[N-methyl-4-[(4-nitrophenyl)azo]anilino]propanoylamino]pentyl]carbamoyl]-4-guanidinobutyl]amino]-1-methyl-2-oxoethyl]carbamoyl]-2-hydroxypropyl]carbamoyl]-4-oxobutyl]carbamoyl]cyclohexyl]carbamothioylamino]-2-(3-hydroxy-6-oxoxanthen-9-yl)benzoic acid binding to SIRT6 (unknown origin) at 50 uM measured after 2 hrs in presence of NAD+ by fluorometric method
Sequence of NAD-dependent protein deacylase sirtuin-6 (Homo sapiens) (Q8N6T7 whole entry): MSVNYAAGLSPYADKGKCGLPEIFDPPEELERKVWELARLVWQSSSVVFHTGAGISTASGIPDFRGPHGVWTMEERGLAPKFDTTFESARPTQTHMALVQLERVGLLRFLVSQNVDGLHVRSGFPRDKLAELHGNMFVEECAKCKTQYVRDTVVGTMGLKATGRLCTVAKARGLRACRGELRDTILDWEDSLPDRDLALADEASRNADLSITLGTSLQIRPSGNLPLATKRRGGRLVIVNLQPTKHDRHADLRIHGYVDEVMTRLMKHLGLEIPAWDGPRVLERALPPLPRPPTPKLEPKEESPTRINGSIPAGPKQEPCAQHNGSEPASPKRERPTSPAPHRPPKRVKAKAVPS

[8] = target: T1, NAD-dependent protein deacetylase sirtuin-2; assay: Inhibition of SIRT2 deacetylation activity (unknown origin) using FLUOR DE LYS SIRT2 peptide as substrate incubated for 2 hrs in presence of NAD+ measured at 5 mins interval for 20 mins by fluorescence assay

IC50 [1]: 47.9 µM
inhibition [2]: > 35%
inhibition [3]: Dose-dependent effect
IC50 [4]: 44.4 µM
inhibition [5]: inactive
inhibition [6]: inactive
inhibition [7]: inactive
IC50 [8]: 5.09 µM
SMILES: CCOC(=O)C[C@@H]1C[C@@H](C(C)C)[C@H](CNC(=O)c2cncnc2)C=C1C
